Data taken from ChEMBL document CHEMBL1124727, “Neuronal mapping of the heart with 6-[18F]fluorometaraminol” (1990).

Assays:
Canis familiaris [1] = organism: Canis familiaris; experiment: Normalized FMR Concentration in anterior wall of heart of phenol treated canine myocardium; assay type: functional, Canis lupus familiaris
Procedure, shortened: (§1)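 Mongrel dogs, LV anterior epicardium (LAD region) painted with 88% phenol in ethanol (v/v); 4–7 days later FMR iv, killed 1 h post by pentobarbital/KCl overdose. LV cut into ~1 cm transverse slices, then radial segments, gamma counted; % kg dose/g normalized to highest-activity segment (atria = 100%). Affected area = mean of three lowest contiguous segments in each of two midbasal slices; controls N = 3, treated N = 5.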

Canis familiaris [2] = organism: Canis familiaris; experiment: Normalized FMR Concentration in posterior wall of heart of phenol treated canine myocardium; assay type: functional, Canis lupus familiaris; procedure, shortened: as §1
Canis familiaris [3] = experiment: Tissue concentration in dog liver after iv administration; assay type: functional, Canis lupus familiaris
Procedure, shortened: (§2)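 Mongrel dogs (two female, 15.0 and 18.6 kg, 0.45 mCi; two male, 2.0 mCi) given FMR as iv cephalic-vein bolus in 2.0 mL sterile 0.15 M acetate buffer, pH 4.5. Killed 1 h later by iv pentobarbital; tissues washed in saline, blotted, weighed, gamma counted 1 min. Expressed as % kg dose/g, N = 4 (muscle, pancreas, kidney N = 2).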

Canis familiaris [4] = experiment: Tissue concentration in dog adrenal medulla after iv administration; assay type: functional, Canis lupus familiaris; procedure, shortened: as §2
Canis familiaris [5] = experiment: Tissue concentration in dog blood after iv administration; assay type: functional, Canis lupus familiaris; procedure, shortened: as §2
Canis familiaris [6] = experiment: Tissue concentration in dog kidney after iv administration; assay type: functional, Canis lupus familiaris; procedure, shortened: as §2
Canis familiaris [7] = experiment: Tissue concentration in dog left atrium after iv administration; assay type: functional, Canis lupus familiaris, Cardiac atrium; procedure, shortened: as §2
Canis familiaris [8] = experiment: Tissue concentration in dog left ventricle after iv administration; assay type: functional, Canis lupus familiaris, Heart left ventricle; procedure, shortened: as §2
Canis familiaris [9] = experiment: Tissue concentration in dog lung after iv administration; assay type: functional, Canis lupus familiaris; procedure, shortened: as §2
Canis familiaris [10] = experiment: Tissue concentration in dog muscle after iv administration; assay type: functional, Canis lupus familiaris; procedure, shortened: as §2
Canis familiaris [11] = experiment: Tissue concentration in dog pancreas after iv administration; assay type: functional, Canis lupus familiaris; procedure, shortened: as §2
Canis familiaris [12] = experiment: Tissue concentration in dog right atrium after iv administration; assay type: functional, Canis lupus familiaris, Cardiac atrium; procedure, shortened: as §2
Canis familiaris [13] = experiment: Tissue concentration in dog right ventricle after iv administration; assay type: functional, Canis lupus familiaris, Heart right ventricle; procedure, shortened: as §2
Canis familiaris [14] = experiment: Tissue concentration in dog spleen after iv administration; assay type: functional, Canis lupus familiaris; procedure, shortened: as §2
Canis familiaris [15] = experiment: Tissue concentration of the compound in dog adrenal cortex after iv administration; assay type: functional, Canis lupus familiaris; procedure, shortened: as §2
Canis familiaris [16] = experiment: Tissue concentration in dog heart after iv administration; assay type: functional, Canis lupus familiaris
Canis familiaris [17] = experiment: Tissue concentration in dog left ventricle to blood ratio after iv administration; assay type: functional, Canis lupus familiaris; procedure, shortened: as §2
Canis familiaris [18] = experiment: Tissue concentration in dog thyroid after iv administration; assay type: functional, Canis lupus familiaris, Thyroid gland
Canis familiaris [19] = organism: Canis familiaris; experiment: Concentration of Endogenous NE and FMR from Midbasal Slices of Phenol-Treated Canine in anterior wall; assay type: functional, organism-based; conditions: Canis lupus familiaris
Procedure, shortened: (§3)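 Phenol-painted (88% phenol in ethanol, epicardial LV anterior wall near LAD) dogs, 4–7 days post surgery; sacrificed 1 h after iv FMR by pentobarbital/KCl overdose. Midbasal LV slices cut into radial segments, gamma counted; homogenized in cold 0.4 M perchloric acid, NE by HPLC-fluorescence. FMR normalized to highest-activity segment = 100%. Three lowest contiguous segments per slice averaged versus opposed segments; Student's t test.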

Canis familiaris [20] = organism: Canis familiaris; experiment: Concentration of Endogenous NE and FMR from Midbasal Slices of Phenol-Treated Canine in posterior wall; assay type: functional, organism-based; conditions: Canis lupus familiaris; procedure, shortened: as §3
Rattus norvegicus [21] = experiment: Neuronal selectivity expressed as Concentration in blood after iv administration in rat, pretreated with 6-hydroxydopamine (control = 0.065+/-0.005); assay type: functional, organism-based; conditions: tested as the 3H-labelled form
Rattus norvegicus [22] = experiment: Neuronal selectivity expressed as Concentration in spleen after iv administration in rat, pretreated with 6-hydroxydopamine (control = 0.85+/-0.005); assay type: functional, organism-based; conditions: tested as the 3H-labelled form
Rattus norvegicus [23] = experiment: Neuronal selectivity expressed as Concentration in left atrium after iv administration in rat, pretreated with 6-hydroxydopamine (control =4.75+/-0.28); conditions: Cardiac atrium, tested as the 3H-labelled form
Rattus norvegicus [24] = experiment: Neuronal selectivity expressed as Concentration in rigt atrium after iv administration in rat, pretreated with 6-hydroxydopamine (control = 4.86+/-0.68); conditions: Cardiac atrium, tested as the 3H-labelled form
Rattus norvegicus [25] = experiment: Neuronal selectivity expressed as Concentration in left ventricle after iv administration in rat, pretreated with 6-hydroxydopamine (control = 4.10+/-0.23); conditions: Heart left ventricle, tested as the 3H-labelled form
Rattus norvegicus [26] = experiment: Neuronal selectivity expressed as Concentration in right ventricle after iv administration in rat, pretreated with 6-hydroxydopamine (control = 4.86+/-0.24); conditions: Heart right ventricle, tested as the 3H-labelled form

Question: For `CC(N)C(O)c1cc(O)ccc1F` (centres undefined), which “[3H] concentration” value (Canis familiaris [1]) is on record?
Answer: Its value is 14.5 % kg dose g-1.

Question: What about the “[3H] concentration” value (Canis familiaris [2]) of the same compound?
Answer: The value was 53.8 % kg dose g-1.

Question: And the “[3H] concentration” value (Canis familiaris [3])?
Answer: The value was 0.33 % kg dose g-1.

Question: And the “[3H] concentration” value (Canis familiaris [4])?
Answer: The value was 9.89 % kg dose g-1.

Question: What about the “[3H] concentration” value (Canis familiaris [5]) of the same compound?
Answer: Its value is 0.04 % kg dose g-1.

Question: And the “[3H] concentration” value (Canis familiaris [6])?
Answer: The value was 0.41 % kg dose g-1.

Question: What about the “[3H] concentration” value (Canis familiaris [7]) of the same compound?
Answer: The value was 1.54 % kg dose g-1.

Question: What about the “[3H] concentration” value (Canis familiaris [8]) of the same compound?
Answer: The value was 1.24 % kg dose g-1.

Question: What about the “[3H] concentration” value (Canis familiaris [9]) of the same compound?
Answer: The value was 0.26 % kg dose g-1.

Question: What about the “[3H] concentration” value (Canis familiaris [10]) of the same compound?
Answer: Its value is 0.07 % kg dose g-1.

Question: What about the “[3H] concentration” value (Canis familiaris [11]) of the same compound?
Answer: The value was 0.6 % kg dose g-1.

Question: And the “[3H] concentration” value (Canis familiaris [12])?
Answer: Its value is 1.44 % kg dose g-1.

Question: What about the “[3H] concentration” value (Canis familiaris [13]) of the same compound?
Answer: Its value is 0.89 % kg dose g-1.

Question: What about the “[3H] concentration” value (Canis familiaris [14]) of the same compound?
Answer: Its value is 0.69 % kg dose g-1.

Question: What about the “[3H] concentration” value (Canis familiaris [15]) of the same compound?
Answer: The value was 0.59 % kg dose g-1.

Question: `CC(N)C(O)c1ccc(I)c(O)c1` (centres undefined) was tested. Which “[3H] concentration” value (Canis familiaris [3]) did it give?
Answer: Its value is 0.5 % kg dose g-1.

Question: What about the “[3H] concentration” value (Canis familiaris [4]) of the same compound?
Answer: The value was 0.45 % kg dose g-1.

Question: What about the “[3H] concentration” value (Canis familiaris [5]) of the same compound?
Answer: The value was 0.04 % kg dose g-1.

Question: What about the “[3H] concentration” value (Canis familiaris [16]) of the same compound?
Answer: The value was 0.17 % kg dose g-1.

Question: What about the “[3H] concentration” value (Canis familiaris [17]) of the same compound?
Answer: The value was 4 % kg dose g-1.

Question: What about the “[3H] concentration” value (Canis familiaris [9]) of the same compound?
Answer: Its value is 0.25 % kg dose g-1.

Question: What about the “[3H] concentration” value (Canis familiaris [14]) of the same compound?
Answer: Its value is 0.26 % kg dose g-1.

Question: And the “[3H] concentration” value (Canis familiaris [18])?
Answer: The value was 0.2 % kg dose g-1.

Question: How did the “[3H] concentration” value (Canis familiaris [3]) turn out when `CC(N)C(O)c1cc(O)ccc1I` (centres undefined) was run?
Answer: The value was 0.49 % kg dose g-1.

Question: And the “[3H] concentration” value (Canis familiaris [4])?
Answer: Its value is 0.2 % kg dose g-1.

Question: What about the “[3H] concentration” value (Canis familiaris [5]) of the same compound?
Answer: The value was 0.05 % kg dose g-1.

Question: What about the “[3H] concentration” value (Canis familiaris [16]) of the same compound?
Answer: The value was 0.05 % kg dose g-1.

Question: And the “[3H] concentration” value (Canis familiaris [17])?
Answer: Its value is 1 % kg dose g-1.

Question: What about the “[3H] concentration” value (Canis familiaris [9]) of the same compound?
Answer: Its value is 0.26 % kg dose g-1.

Question: And the “[3H] concentration” value (Canis familiaris [14])?
Answer: Its value is 0.08 % kg dose g-1.

Question: And the “[3H] concentration” value (Canis familiaris [18])?
Answer: Its value is 0.06 % kg dose g-1.

Question: For `NC[C@H](O)c1ccc(O)c(O)c1`, which Concentration (Canis familiaris [19]) is on record?
Answer: The Concentration was 303 ng/g.

Question: And the Concentration (Canis familiaris [20])?
Answer: Its Concentration is 1460 ng/g.

Question: And the Concentration (Rattus norvegicus [21])?
Answer: Its Concentration is 0.052 % dose g-1.

Question: What about the Concentration (Rattus norvegicus [22]) of the same compound?
Answer: The Concentration was 0.25 % dose g-1.

Question: And the Concentration (Rattus norvegicus [23])?
Answer: The Concentration was 0.39 % dose g-1.

Question: What about the Concentration (Rattus norvegicus [24]) of the same compound?
Answer: The Concentration was 0.29 % dose g-1.

Question: What about the Concentration (Rattus norvegicus [25]) of the same compound?
Answer: Its Concentration is 0.6 % dose g-1.

Question: What about the Concentration (Rattus norvegicus [26]) of the same compound?
Answer: Its Concentration is 0.41 % dose g-1.
